# Data reported in paper PMC3736319 (Antiviral therapy, 2012).
# “Also recorded” adds a separate entry of the source. Read-outs that look alike come from different tables or passages of the source.
# Experiments:
# [1] = Steady-state intracellular carbovir triphosphate; assay type: in vivo, human (HIV-infected subjects)
# [2] = assay type: in vivo, human (HIV-infected subjects); conditions: human, plasma, 400 mg
# Outline: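 HIV-infected adults on a steady-state nucleoside backbone (600 mg once daily, plus two NRTIs, no tenofovir) were randomized 1:1 to a crossover: boosted protease inhibitor 900/100 mg once daily or integrase inhibitor 400 mg twice daily, 14 days each. On days 15 and 29, after a standardized breakfast, serial plasma was drawn over 24 h (protease inhibitor, booster) or 12 h (integrase inhibitor) and measured by a validated assay. Non-compartmental linear–linear trapezoidal AUC0–24 or AUC0–12.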
# [3] = Steady-state plasma pharmacokinetics of abacavir; assay type: in vivo, human (HIV-infected subjects); conditions: for Change in plasma ABC concentrations: in the presence of raltegravir versus ABC alone
# [4] = cited from earlier work
# [5] = PBMC, ABC 600 mg once daily alone, steady state, n=19
# [6] = in the presence of darunavir/ritonavir versus ABC alone
# [7] = with darunavir/ritonavir versus ABC alone
# [8] = with raltegravir versus ABC alone
compound,measurement,setting,value
"Nc1nc(=O)c2ncn([C@H]3C=C[C@@H](COP(=O)(O)OP(=O)(O)OP(=O)(O)O)C3)c2[nH]1 [CBV-TP, carbovir 5′-triphosphate]","Intracellular CBV-TP AUC0–24, geometric mean (90% CI)",[1]; [5],"4,459 (4,060, 5,802) fmol•h/million cells"
same,"Intracellular CBV-TP Cmax, geometric mean (90% CI)",[1]; [5],"329 (298, 450) fmol/million cells"
same,"Intracellular CBV-TP Ctrough, geometric mean (90% CI)",[1]; [5],"107 (96, 143) fmol/million cells"
same,Inter-individual variability in intracellular CBV-TP pharmacokinetic parameters,[1]; during coadministration of ABC and darunavir/ritonavir or raltegravir,> 43%
same,Change in intracellular CBV-TP Cmax and AUC0–24,[1]; [6],no other significant change; also recorded: not significantly different
same,Decrease in intracellular CBV-TP Ctrough,[1]; [6],32%
same,Change in intracellular CBV-TP concentrations,[1]; in the presence of raltegravir versus ABC alone,did not lead to any significant alteration; also recorded: No significant changes
same,Decrease in intracellular CBV-TP Ctrough,"[1]; in the presence of raltegravir versus ABC alone, not statistically significant",43%
same,"Intracellular CBV-TP Ctrough, GMR (90% CI)",[1]; [7],"0.68 (0.48, 0.95)"
same,"Intracellular CBV-TP Ctrough, GMR (90% CI)",[1]; [8],"0.57 (0.33, 1.00)"
Cc1nnc(C(=O)NC(C)(C)c2nc(C(=O)NCc3ccc(F)cc3)c(O)c(=O)n2C)o1 [raltegravir],AUC(0-t),[2],2410 ng·h/mL
"Nc1nc(NC2CC2)c2ncn([C@H]3C=C[C@@H](CO)C3)c2n1 [ABC, abacavir]",AUC(0-t),"[3]; human, plasma, 600 mg",13500 ng·h/mL
same,Cmax,"[3]; human, plasma, 600 mg",4010 ng/mL
same,concentration at 24 h,"[3]; human, plasma, 600 mg",4.3 ng/mL
same,Decrease in plasma ABC AUC (exposure),[3]; [6],27%
same,Decrease in plasma ABC Cmax,[3]; [6],22%
same,Decrease in plasma ABC Ctrough,[3]; [6],38%
same,Change in plasma ABC concentrations,[3],No significant changes
same,Change in plasma ABC concentrations,[3]; listed as abacavir,no changes
same,Inter-individual variability in ABC Ctrough,"[3]; plasma, across study phases",> 87%
same,"Plasma ABC Ctrough, GMR (90% CI)",[3]; [7],"0.62 (0.50, 0.77)"
same,"Plasma ABC Ctrough, GMR (90% CI)",[3]; [8],"0.83 (0.62, 1.11)"
same,Decrease in ABC plasma exposure,[4]; in combination with boosted atazanavir,17%
same,Decrease in ABC plasma exposure,[4]; in combination with boosted lopinavir,32%
same,Decrease in ABC plasma exposure,[4]; in combination with boosted tipranavir,40%
same,Increase in ABC plasma exposure,[4]; with high doses of ethanol,41%
